Experimental data from different studies.
Lines come from different studies, so protocols differ.
Target: Mitogen-activated protein kinase kinase kinase kinase 2 (MAP4K2, Homo sapiens, UniProt Q12851)
Sequence (Q12851 1-820, as in one of the studies): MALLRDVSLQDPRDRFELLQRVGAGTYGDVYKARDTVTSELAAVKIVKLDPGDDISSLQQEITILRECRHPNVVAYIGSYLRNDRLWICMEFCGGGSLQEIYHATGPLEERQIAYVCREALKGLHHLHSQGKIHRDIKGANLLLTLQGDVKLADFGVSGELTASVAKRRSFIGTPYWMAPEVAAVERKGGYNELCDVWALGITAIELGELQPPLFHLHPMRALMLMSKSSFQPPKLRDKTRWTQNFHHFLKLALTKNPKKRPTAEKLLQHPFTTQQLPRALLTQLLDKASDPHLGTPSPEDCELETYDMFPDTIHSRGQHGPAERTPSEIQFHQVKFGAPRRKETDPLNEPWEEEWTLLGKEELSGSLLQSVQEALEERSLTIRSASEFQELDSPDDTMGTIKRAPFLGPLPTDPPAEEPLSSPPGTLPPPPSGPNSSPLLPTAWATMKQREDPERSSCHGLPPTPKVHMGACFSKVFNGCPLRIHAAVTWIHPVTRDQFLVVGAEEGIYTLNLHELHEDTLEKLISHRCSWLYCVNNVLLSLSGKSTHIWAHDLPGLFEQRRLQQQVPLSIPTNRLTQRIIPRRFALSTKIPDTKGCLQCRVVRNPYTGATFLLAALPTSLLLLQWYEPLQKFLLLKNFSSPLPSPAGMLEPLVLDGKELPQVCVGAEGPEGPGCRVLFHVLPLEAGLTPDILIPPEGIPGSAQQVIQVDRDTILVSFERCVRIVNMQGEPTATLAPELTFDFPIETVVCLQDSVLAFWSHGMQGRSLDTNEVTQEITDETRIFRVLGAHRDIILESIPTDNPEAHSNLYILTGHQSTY

O=C(Nc1cnc(Oc2ccc(F)cc2)nc1)N1CCc2ncccc2[C@@H]1c1ccc(F)cc1  remaining binding (cell-free assay; competition with immobilised ligand; 1 µM): 100%
N[C@@H]1CCN(c2nccc(-c3cnn4ncccc34)n2)C1  remaining binding (binding; 1 µM): 100%
CNCc1ccccc1-c1csc([C@H](C)Nc2nc(C)nc3cc(OC)c(OC)cc23)c1  remaining binding (cell-free assay; competition with immobilised ligand; 1 µM): 97%
CC1CCCN1c1nccc(-c2cnn3ncccc23)n1 (stereo not shown)  remaining binding (binding; 1 µM): 100%
COc1cnc(Nc2cccc(S(N)(=O)=O)c2)nc1N1CCN(c2ccccc2)CC1  remaining binding (binding; competition with immobilised ligand; 1 µM): 78%
C[C@H](c1cccc(C#N)c1)n1cc(Cl)cc(C(N)=O)c1=N  remaining binding (cell-free assay; competition with immobilised ligand; 1 µM): 99%
COc1cnc(Nc2cccc(S(N)(=O)=O)c2)nc1N1CCN(c2ccccc2)C(=O)C1  remaining binding (binding; competition with immobilised ligand; 1 µM): 95%
CN(C)c1ncnc(-c2ccc3nc(Nc4cc(CN5CCN(C(=O)CC(F)(F)F)CC5)ccn4)[nH]c3c2)c1Cl  remaining binding (cell-free assay; competition with immobilised ligand; 1 µM): 69%
C[C@@H]1CCN(c2nccc(-c3cnn4ncccc34)n2)C1  remaining binding (binding; 1 µM): 70%
O=C(NC[C@@H]1[C@H]2CN(C(=O)OCc3cc(C(F)(F)F)cc(C(F)(F)F)c3)C[C@@H]12)c1ccc2[nH]nnc2c1  remaining binding (cell-free assay; competition with immobilised ligand; 1 µM): 92%
CN(C)c1nccc(-c2cnn3ncccc23)n1  remaining binding (binding; 1 µM): 100%
COc1ncc2cc3ccccc3nc2c1C#N  remaining binding (cell-free assay; competition with immobilised ligand; 5 µM): 84%
Cc1cnc(Nc2ccc(C(=O)N3CCC(N4CCCC4)CC3)cc2)nc1-c1cc2ccccc2s1  remaining binding (binding; competition with immobilised ligand; 1 µM): 41%
c1cnn2ncc(-c3ccnc(N4CCC45COC5)n3)c2c1  remaining binding (binding; 1 µM): 70%
O=C(NCC1CCOCC1)c1n[nH]cc1NC(=O)c1c(F)cccc1F  remaining binding (binding; competition with immobilised ligand; 1 µM): 100%
Cc1cnn2ncc(-c3ccnc(N(C)C)n3)c2c1  remaining binding (binding; 1 µM): 99%
O=C(N1CCS(=O)(=O)CC1)N1C[C@H](c2ccc(OC(F)(F)F)cc2)C[C@H](c2nc(C3CC3)no2)C1  remaining binding (cell-free assay; competition with immobilised ligand; 1 µM): 94%
O=C(NCCCN1CCOCC1)c1ccc(Nc2ncc(Cl)c(-c3ccc(Cl)s3)n2)cc1  remaining binding (binding; competition with immobilised ligand; 1 µM): 31%
Nc1ncc2c(n1)-c1c([nH]c3ccc(C#CC4CC4)cc13)CCCC2  remaining binding (binding; competition with immobilised ligand; 1 µM): 84%
C=CC(=O)N1CCC(C(=O)NCC(=O)N2CCN(c3nc(-c4cnc(N)nc4C(F)F)nc(N4CCOCC4)n3)CC2)CC1  remaining binding (binding; competition with immobilised ligand; 1 µM): 100%
O=C(c1ccc(Nc2ncc(Cl)c(-c3ccc(Cl)s3)n2)cc1)N1CCC(N2CCCC2)CC1  remaining binding (binding; competition with immobilised ligand; 1 µM): 15%
CN(C(=O)c1ccccc1)c1cc(N(C)c2ccc3c(c2)CCc2ccc(C(=O)NCCN4CCOCC4)cc2C3=O)ccc1F  remaining binding (cell-free assay; competition with immobilised ligand; 1 µM): 97%
